Measurements reported in publication PMC9827987 (Chemmedchem, 2022).
Read-outs that look alike come from different tables or passages of the source.

What was measured:
PfDHFR-QM = PfDHFR-QM (Plasmodium falciparum, UniProt P13922, I164L/N51I); test: DHFR enzyme inhibition assay, quadruple mutant; format: biochemical
KB cells = test: Cytotoxicity, sulforhodamine B staining, KB; format: cell-based; conditions: Homo sapiens, read-out: IC50 KB
HsDHFR = molecular target: T1, HsDHFR (Homo sapiens, UniProt P00374); test: biochemical
T1 sequence (P00374 1-187): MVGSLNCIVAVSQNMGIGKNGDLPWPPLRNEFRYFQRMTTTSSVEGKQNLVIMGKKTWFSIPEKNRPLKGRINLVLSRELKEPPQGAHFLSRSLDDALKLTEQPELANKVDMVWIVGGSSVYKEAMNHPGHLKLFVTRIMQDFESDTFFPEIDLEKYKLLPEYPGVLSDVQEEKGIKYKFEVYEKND

[1] = tested on: P. falciparum TM4/8.2 (wild type PfDHFR); test: In vitro antimalarial activity, 3H-hypoxanthine incorporation, TM4/8.2; format: cell-based; conditions: Plasmodium falciparum
PfDHFR-WT = PfDHFR-WT (Plasmodium falciparum, UniProt P13922, N108S/R59C); test: DHFR enzyme inhibition assay, wild type; format: biochemical
[2] = tested on: P. falciparum V1/S (QM PfDHFR); test: In vitro antimalarial activity, 3H-hypoxanthine incorporation, V1S; format: cell-based; conditions: Plasmodium falciparum, read-out: IC50 PfV1S
Method in brief: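 P. falciparum V1/S (quadruple-mutant PfDHFR, chloroquine-resistant) grown in human erythrocytes at 37 °C under 3% CO2. Medium was RPMI 1640 with 25 mM HEPES, 0.2% NaHCO3, 40 µg/mL gentamicin and 8% human serum. Activity was measured by ³H-hypoxanthine incorporation.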

[3] = read-out: IC50 PfTM4/8.2, WT P. falciparum, drug sensitive strain

SMILES | Ki (PfDHFR-QM) [µM] | IC50 (KB cells) [µM] | Ki (HsDHFR) [µM] | IC50 [1, 3] [µM] | Ki (PfDHFR-WT) [µM] | IC50 [2] [µM] | IC50 ([1]; read-out: IC50 PfTM4/8.2) [µM]
COc1ccccc1CCNCc1c(N)nc(N)nc1C1CC1 [7 d, 6‐Cyclopropyl‐5‐{[(2‐methoxyphenethyl)amino]methyl}pyrimidine‐2,4‐diamine] | 0.031 ± 0.002 | > 100 | 1.59 ± 0.029 | 25 ± 1 | 0.015 ± 0.001 | 35 ± 4 | –
CC1(C)N=C(N)N=C(N)N1c1ccc(Cl)cc1 [CYC, cycloguanil, reference compound] | 0.42 ± 0.13 | > 100 | – | – | – | 92 ± 6 | 0.03 ± 0.005
Nc1nc(N)c(CNCCc2ccc(F)cc2)c(C2CCCCC2)n1 [7 t, 6‐Cyclohexyl‐5‐{[(4‐fluorophenethyl)amino]methyl}pyrimidine‐2,4‐diamine] | 0.136 ± 0.007 | 56 ± 5 | > 250 | – | 0.08 ± 0.009 | 7 ± 2 | 2.2 ± 0.1
COc1cccc(CCNCc2c(N)nc(N)nc2C2CCCCC2)c1 [7 p, 6‐Cyclohexyl‐5‐{[(3‐methoxyphenethyl)amino]methyl}pyrimidine‐2,4‐diamine] | 0.056 ± 0.002 | 23 ± 0.3 | > 500 | – | 0.031 ± 0.005 | 4.1 ± 0.3 | 3.5 ± 0.2
Nc1nc(N)c(CNCCc2ccccc2F)c(C2CCCCC2)n1 [7 r, 6‐Cyclohexyl‐5‐{[(2‐fluorophenethyl)amino]methyl}pyrimidine‐2,4‐diamine] | 0.083 ± 0.001 | 48 ± 14 | > 500 | – | 0.061 ± 0.0015 | 16 ± 2 | 4.1 ± 0.7
COc1cccc(CCNCc2c(N)nc(N)nc2-c2ccccc2)c1 [7 b, 6‐Phenyl‐5‐{[(3‐methoxyphenethyl)amino]methyl}pyrimidine‐2,4‐diamine] | 0.074 ± 0.001 | > 100 | > 500 | – | 0.107 ± 0.003 | 48 ± 1 | 27 ± 4
Nc1nc(N)c(CNCCc2ccc(Cl)cc2)c(C2CC2)n1 [7 l, 6‐Cyclopropyl‐5‐{[(4‐chlorophenethyl)amino]methyl}pyrimidine‐2,4‐diamine] | 0.027 ± 0.0001 | 70 ± 0.5 | 0.142 ± 0.006 | 5 ± 0.6 | 0.0025 ± 0.0002 | 18 ± 3 | –
Nc1nc(N)c(CNCCc2cccc(Cl)c2)c(C2CC2)n1 [7 k, 6‐Cyclopropyl‐5‐{[(3‐chlorophenethyl)amino]methyl}pyrimidine‐2,4‐diamine] | 0.02 ± 0.0009 | 82 ± 13 | 0.345 ± 0.007 | 4.2 ± 0.9 | 0.0025 ± 0.0001 | 14 ± 4 | –
Nc1nc(N)c(CNCCc2ccc(Cl)cc2Cl)c(C2CC2)n1 [7 m, 6‐Cyclopropyl‐5‐{[(2,4‐dichlorophenethyl)amino]methyl}pyrimidine‐2,4‐diamine] | – | 66 ± 2 | 0.131 ± 0.005 | 3.6 ± 0.2 | 0.002 ± 3e-05 | 6.3 ± 1.2 | –
COc1cccc(CCNCc2c(N)nc(N)nc2C2CC2)c1 [7 e, 6‐Cyclopropyl‐5‐{[(3‐methoxyphenethyl)amino]methyl}pyrimidine‐2,4‐diamine] | 0.026 ± 0.0005 | 74 ± 4 | 1.04 ± 0.034 | 4.2 ± 0.2 | 0.0044 ± 0.0002 | 13 ± 1 | –
COc1ccccc1CCNCc1c(N)nc(N)nc1-c1ccccc1 [7 a, 6‐Phenyl‐5‐{[(2‐methoxyphenethyl)amino]methyl}pyrimidine‐2,4‐diamine] | 0.208 ± 0.003 | > 100 | > 500 | – | 0.243 ± 0.021 | 54 ± 2 | 27 ± 3
Nc1nc(N)c(CNCCc2ccc(F)cc2)c(C2CC2)n1 [7 i, 6‐Cyclopropyl‐5‐{[(4‐fluorophenethyl)amino]methyl}pyrimidine‐2,4‐diamine] | 0.035 ± 0.002 | > 100 | 0.212 ± 0.012 | 23 ± 3 | 0.0057 ± 0.0005 | 48 ± 5 | –
Nc1nc(N)c(CNCCc2ccccc2F)c(C2CC2)n1 [7 g, 6‐Cyclopropyl‐5‐{[(2‐fluorophenethyl)amino]methyl}pyrimidine‐2,4‐diamine] | 0.031 ± 0.002 | > 100 | 0.205 ± 0.001 | 12 ± 5 | 0.0082 ± 0.0003 | 25 ± 2 | –
Nc1nc(N)c(CNCCc2cccc(F)c2)c(C2CCCCC2)n1 [7 s, 6‐Cyclohexyl‐5‐{[(3‐fluorophenethyl)amino]methyl}pyrimidine‐2,4‐diamine] | 0.074 ± 0.002 | 62 ± 3 | > 500 | – | 0.076 ± 0.005 | 11 ± 2 | 3 ± 0.4
Nc1nc(N)c(CNCCc2ccc(Cl)c(Cl)c2)c(C2CC2)n1 [7 n, 6‐Cyclopropyl‐5‐{[(3,4‐dichlorophenethyl)amino]methyl}pyrimidine‐2,4‐diamine] | 0.013 ± 4e-05 | 23 ± 0.5 | 0.202 ± 0.006 | 3.3 ± 0.1 | 0.0013 ± 6e-05 | 4.4 ± 0.1 | –
Nc1nc(N)c(CNCCc2ccccc2Cl)c(C2CCCCC2)n1 [7 u, 6‐Cyclohexyl‐5‐{[(2‐chlorophenethyl)amino]methyl}pyrimidine‐2,4‐diamine] | 0.038 ± 0.001 | 22 ± 0.05 | > 250 | – | 0.022 ± 0.002 | 16 ± 1 | 3.3 ± 0.3
Nc1nc(N)c(CNCCc2ccc(Cl)cc2)c(C2CCCCC2)n1 [7 w, 6‐Cyclohexyl‐5‐{[(4‐chlorophenethyl)amino]methyl}pyrimidine‐2,4‐diamine] | 0.06 ± 0.001 | 23 ± 0.2 | > 500 | – | – | 4.5 ± 0.3 | 3.1 ± 0.2
Nc1nc(N)c(CNCCc2cccc(F)c2)c(C2CC2)n1 [7 h, 6‐Cyclopropyl‐5‐{[(3‐fluorophenethyl)amino]methyl}pyrimidine‐2,4‐diamine] | 0.026 ± 0.002 | > 100 | 0.458 ± 0.031 | 4.2 ± 0.3 | 0.01 ± 0.0003 | 20 ± 2 | –
COc1ccccc1CCNCc1c(N)nc(N)nc1C1CCCCC1 [7 o, 6‐Cyclohexyl‐5‐{[(2‐methoxyphenethyl)amino]methyl}pyrimidine‐2,4‐diamine] | 0.126 ± 0.009 | 22 ± 0.3 | > 500 | – | 0.128 ± 0.009 | 9.4 ± 1.9 | 3.7 ± 0.3
Nc1nc(N)c(CNCCc2ccccc2Cl)c(C2CC2)n1 [7 j, 6‐Cyclopropyl‐5‐{[(2‐chlorophenethyl)amino]methyl}pyrimidine‐2,4‐diamine] | 0.023 ± 0.0006 | 83 ± 7 | 0.304 ± 0.016 | 0.4 ± 0.01 | 0.0093 ± 0.0005 | 17 ± 3 | –
COc1ccc(CCNCc2c(N)nc(N)nc2C2CCCCC2)cc1 [7 q, 6‐Cyclohexyl‐5‐{[(4‐methoxyphenethyl)amino]methyl}pyrimidine‐2,4‐diamine] | 0.055 ± 0.002 | 23 ± 0.2 | > 500 | – | 0.032 ± 0.001 | 3.7 ± 0.2 | 1.8 ± 0.1
Nc1nc(N)c(CNCCc2ccc(Cl)c(Cl)c2)c(C2CCCCC2)n1 [7 y, 6‐Cyclohexyl‐5‐{[(3,4‐dichlorophenethyl)amino]methyl}pyrimidine‐2,4‐diamine] | 0.028 ± 0.003 | 22 ± 0.1 | > 250 | – | 0.009 ± 0.0007 | 4 ± 0.3 | 3.5 ± 0.3
Nc1nc(N)c(CNCCc2ccc(Cl)cc2Cl)c(C2CCCCC2)n1 [7 x, 6‐Cyclohexyl‐5‐{[(2,4‐dichlorophenethyl)amino]methyl}pyrimidine‐2,4‐diamine] | 0.123 ± 0.008 | 62 ± 3 | > 250 | – | 0.007 ± 0.0003 | 4.9 ± 0.3 | 2.5 ± 0.4
COc1ccc(CCNCc2c(N)nc(N)nc2-c2ccccc2)cc1 [7 c, 6‐Phenyl‐5‐{[(4‐methoxyphenethyl)amino]methyl}pyrimidine‐2,4‐diamine] | 0.069 ± 0.005 | > 100 | > 500 | – | 0.086 ± 0.013 | 34 ± 2 | 28 ± 5
Nc1nc(N)c(CNCCc2cccc(Cl)c2)c(C2CCCCC2)n1 [7 v, 6‐Cyclohexyl‐5‐{[(3‐chlorophenethyl)amino]methyl}pyrimidine‐2,4‐diamine] | 0.036 ± 0.004 | 23 ± 0.2 | > 250 | – | 0.025 ± 0.001 | 4 ± 0.2 | 3.1 ± 0.4
CCc1nc(N)nc(N)c1-c1ccc(Cl)cc1 [PYR, pyrimethamine, reference compound] | – | 60 ± 26 | – | 0.053 | – | > 100 | 0.05 ± 0.007
COc1ccc(CCNCc2c(N)nc(N)nc2C2CC2)cc1 [7 f, 6‐Cyclopropyl‐5‐{[(4‐methoxyphenethyl)amino]methyl}pyrimidine‐2,4‐diamine] | 0.029 ± 0.0006 | 72 ± 1 | 0.647 ± 0.006 | 3.5 ± 0.2 | 0.0035 ± 0.0004 | 15 ± 3 | –
